Consider one protein from ChEMBL document CHEMBL3351938, “C5-Alkyl-2-methylurea-Substituted Pyridines as a New Class of Glucokinase Activators” (ACS Med Chem Lett, 2014).

For orientation: Km means the concentration of substrate that gives half-maximal velocity.

Substrate in data set [1]: CCn1nccc1Oc1cc(CN2CCOCC2)cnc1NC(=O)NC
Put plainly: (§1) Activity of human recombinant Glucokinase measured over 5 mins by spectrophotometry. The method, boiled down:
(§2)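 S_0.5 (K_m for glucose) measured with recombinant human GK; duplicate determinations (n = 2).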

Substrate in data set [2]: CCn1nccc1Oc1cc(C[C@H]2CC[C@H](O)CC2)cnc1NC(=O)NC
The data set is described as §1. The method, boiled down: as §2

Substrate in data set [3]: CCn1nccc1Oc1cc(CCCC(C)(C)O)cnc1NC(=O)NC
The data set is described as §1. The procedure, abridged:
as §2

Substrate in data set [4]: CCc1ncccc1Oc1cc(CCCCOC)cnc1NC(=O)NC
The data set is described as §1. The method, boiled down: as §2

Substrate in data set [5]: CCn1nccc1Oc1cc(C(O)C2CCOCC2)cnc1NC(=O)NC
The description is as §1. The method, boiled down: as §2

Substrate in data set [6]: CCOCCc1cnc(NC(=O)NC)c(Oc2cccnc2CC)c1
The data set is described as §1. The method, boiled down:
as §2

Substrate in data set [7]: CCn1nccc1Oc1cc(C[C@H]2CC[C@](C)(O)CC2)cnc1NC(=O)NC
The data set is described as §1. The method, boiled down:
as §2

Substrate in data set [8]: CCn1nccc1Oc1cc(CC2CCOCC2)cnc1NC(=O)NC
Described as §1. The procedure, abridged:
as §2

Substrate in data set [9]: CCc1ncccc1Oc1cc(CCCCO)cnc1NC(=O)NC
The data set is described as §1. The method, boiled down:
as §2

Substrate in data set [10]: CCn1nccc1Oc1cc(C[C@H]2CCO[C@H](COC)C2)cnc1NC(=O)NC
The data set is described as §1. The procedure, abridged: as §2

Substrate in data set [11]: CCn1nccc1Oc1cc(CCCCOC)cnc1NC(=O)NC
The description is as §1. The method, boiled down: as §2

Substrate in data set [12]: CCn1nccc1Oc1cc(C[C@H]2C[C@@H](O)C2)cnc1NC(=O)NC
The description is as §1. The method, boiled down:
as §2

Substrate in data set [13]: CNC(=O)Nc1ncc(CC2CCOCC2)cc1Oc1ccnn1C(C)C
The data set is described as §1. The method, boiled down:
as §2

Substrate in data set [14]: CCn1nccc1Oc1cc(C[C@@H]2CCO[C@@H](COC)C2)cnc1NC(=O)NC
Described as §1. The method, boiled down: as §2

Substrate in data set [15]: CCn1nccc1Oc1cc(C[C@H]2C[C@@](C)(O)C2)cnc1NC(=O)NC
Described as §1. The procedure, abridged:
as §2

Substrate in data set [16]: CCn1nccc1Oc1cc(C[C@H]2CC[C@@](C)(O)CC2)cnc1NC(=O)NC
The description is as §1. The method, boiled down:
as §2

Substrate in data set [17]: CCc1ncccc1Oc1cc(CCCOC)cnc1NC(=O)NC
The description is as §1. The procedure, abridged: as §2

Substrate in data set [18]: CCn1nccc1Oc1cc(C[C@H]2CC[C@@H](O)CC2)cnc1NC(=O)NC
The data set is described as §1. The method, boiled down: as §2

Substrate in data set [19]: CCc1ncccc1Oc1cc(CC(C)C)cnc1NC(=O)NC
The description is as §1. The procedure, abridged:
as §2

Substrate in data set [20]: CCn1nccc1Oc1cc(C[C@H]2C[C@H](O)C2)cnc1NC(=O)NC
The description is as §1. The procedure, abridged:
as §2

Substrate in data set [21]: CCc1ncccc1Oc1cc(CC2CCOCC2)cnc1NC(=O)NC
The data set is described as §1. The method, boiled down: as §2

Substrate in data set [22]: CCn1nc(COC)cc1Oc1cc(CC2CCOCC2)cnc1NC(=O)NC
The data set is described as §1. The procedure, abridged: as §2

Substrate in data set [23]: CCc1ncccc1Oc1cc(CC2CCCCC2)cnc1NC(=O)NC
Described as §1. The method, boiled down:
as §2

B1: Hexokinase-4 (Homo sapiens), P35557 (protein)
chain: MLDDRARMEAAKKEKVEQILAEFQLQEEDLKKVMRRMQKEMDRGLRLETHEEASVKMLPTYVRSTPEGSEVGDFLSLDLGGTNFRVMLVKVGEGEEGQWSVKTKHQMYSIPEDAMTGTAEMLFDYISECISDFLDKHQMKHKKLPLGFTFSFPVRHEDIDKGILLNWTKGFKASGAEGNNVVGLLRDAIKRRGDFEMDVVAMVNDTVATMISCYYEDHQCEVGMIVGTGCNACYMEEMQNVELVEGDEGRMCVNTEWGAFGDSGELDEFLLEYDRLVDESSANPGQQLYEKLIGGKYMGELVRLVLLRLVDENLLFHGEASEQLRTRGAFETRFVSQVESDTGDRKQIYNILSTLGLRPSTTDCDIVRRACESVSTRAAHMCSAGLAGVINRMRESRSEDVMRITVGVDGSVYKLHPSFKERFHASVRRLTPSCEITFIESEEGSGRGAALVSAVACKKACMLGQ
Take B1: the Km is 860 µM in data set [1]; 710 µM in data set [2]; 840 µM in [3]; 820 µM in [4]; 1200 µM in data set [5]; 880 µM in [6]. The Km in data set [7] is 690 µM; in data set [8] it was 840 µM; in data set [9], 850 µM; in [10], 940 µM; in data set [11], 860 µM; in data set [12], 720 µM. The Km was 950 µM in data set [13]; 880 µM in data set [14]; 820 µM in [15]; 560 µM in [16]; 870 µM in [17]; 760 µM in data set [18]. In addition, the Km in data set [19] amounted to 660 µM; in [20], 630 µM; in [21] it was 850 µM; in data set [22] it was 850 µM; in data set [23], 760 µM.
